Screens deposited in PubChem by several laboratories.
Hsp70 act: switches on Hsp70 transcription | 200,000 tested, 0.04% active | HeLa Hsp70 promoter luciferase reporter, luminescence; scaled: vehicle 0, proteasome-inhibitor control 100% | activation, % at 10 µM;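 active = activation above the mean across all tested compounds plus 3 SD, cutoff set per campaign, cut at about 5.5% in these data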;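 also: 100% = MG132 at 30 µM as the positive control and 0% = DMSO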
STAT3 act: increases IL-6 driven STAT3 reporter signal. activation (% of control), % at 5.6 µM. U3A cells, IL-6 STAT3-luciferase reporter, luminescence; 100% = signal with IL-6 EC80 alone. 190,000 tested, 0.91% active;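 active = activation above the screen-wide mean of compound activation plus 3 SD, cut at about 130% in these data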;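 also: 0% = background luminescence of wells with medium and substrate only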
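Material: human U3A cells carrying STAT3-luciferase construct. Measured by: reporter luminescence signal. Timing: compound 1 h, then IL-6 6 h at 37 °C.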
PolyA inh: yeast polyadenylation inhibition; 300,000 tested, 0.02% active; AID 1875; activity score, % at 12 µM; S. cerevisiae SKY197-pL101 polyadenylation reporter, beta-gal luminescence; efflux-impaired pdr1/pdr3 knockout yeast; score 100 = 6 SD above DMSO;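 active = lowest replicate activity score at least 50, where 100 means six control SD above control mean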;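 also: yeast exposed to compound for 9 h at 30 °C; higher score means more reporter readthrough which indicates perturbed polyadenylation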
PERK inh: blocks human PERK kinase. Q9NZJ5. CHO PERK-DD fusion, SEAP luminescence translation reporter. inhibition, % at 5.6 µM. 220,000 tested, 0.17% active. AID 1416;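 active = inhibition above the mean inhibition of all tested compounds plus 3 SD, set separately per screening campaign, cut at about 2.9% in these data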;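 also: PERK kinase domain activated by AP20187 dimerizer at 100 nM; 0% = DMSO with dimerizer and 100% = rapamycin at 8.4 µM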
Target sequence (Q9NZJ5 whole entry, looked up, the tested form may be a part): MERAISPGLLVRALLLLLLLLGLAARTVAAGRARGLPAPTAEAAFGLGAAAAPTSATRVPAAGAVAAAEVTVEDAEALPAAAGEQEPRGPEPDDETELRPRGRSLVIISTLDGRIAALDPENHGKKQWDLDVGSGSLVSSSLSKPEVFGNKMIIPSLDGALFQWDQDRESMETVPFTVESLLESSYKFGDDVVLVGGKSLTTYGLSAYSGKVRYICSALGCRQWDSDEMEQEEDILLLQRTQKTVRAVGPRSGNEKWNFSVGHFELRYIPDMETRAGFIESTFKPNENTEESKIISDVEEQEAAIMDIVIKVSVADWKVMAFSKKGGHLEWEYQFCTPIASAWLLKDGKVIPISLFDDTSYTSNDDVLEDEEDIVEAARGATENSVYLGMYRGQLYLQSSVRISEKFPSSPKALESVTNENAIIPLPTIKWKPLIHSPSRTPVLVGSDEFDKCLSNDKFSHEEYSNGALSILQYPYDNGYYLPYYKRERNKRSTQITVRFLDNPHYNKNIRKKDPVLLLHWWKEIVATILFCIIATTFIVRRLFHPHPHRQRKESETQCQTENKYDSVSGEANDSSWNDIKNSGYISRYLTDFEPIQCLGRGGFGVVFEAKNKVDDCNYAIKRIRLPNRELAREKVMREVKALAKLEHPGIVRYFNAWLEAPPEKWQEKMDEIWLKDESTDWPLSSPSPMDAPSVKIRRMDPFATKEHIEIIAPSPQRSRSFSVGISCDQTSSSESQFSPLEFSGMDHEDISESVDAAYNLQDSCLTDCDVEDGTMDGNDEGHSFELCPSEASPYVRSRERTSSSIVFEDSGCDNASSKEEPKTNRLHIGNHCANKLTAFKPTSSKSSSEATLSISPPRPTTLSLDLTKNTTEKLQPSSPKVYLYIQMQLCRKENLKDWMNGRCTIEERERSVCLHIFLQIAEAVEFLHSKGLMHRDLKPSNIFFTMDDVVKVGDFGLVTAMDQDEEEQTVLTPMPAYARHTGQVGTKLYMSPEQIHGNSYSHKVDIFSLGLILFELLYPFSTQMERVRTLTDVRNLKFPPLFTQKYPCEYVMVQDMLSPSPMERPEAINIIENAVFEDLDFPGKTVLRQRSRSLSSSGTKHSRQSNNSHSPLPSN
HSF1 inh: HSF1 inhibition. AID 2098. 300,000 tested, 0.77% active. activity change, negative = inhibition, % at 7.5 µM (by protocol). NIH3T3-HGL HSE-luciferase, MG132-induced, luminescence 8 h; stronger effect = lower value;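 active = more than half of replicate wells show activity change below -50%, luminescence cut by over half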;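 also: luciferase reports HSF-1 transcriptional activity via heat shock element; 0% = median of DMSO wells and -100% = zero luminescence signal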
AHR activator: activators of human aryl hydrocarbon receptor. P35869. AHR-responsive luciferase reporter cells, luminescence. activation, % at 5 µM. 320,000 tested, 2.5% active. AID 2796; in the data active = activation above about 47%;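 also: 0% = vehicle wells and 100% = reference agonist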
* hit, by the source's call; nt = no result shown. Sampled rows, rich in hits. Any-hit rate of the full collection: about 3.6%.

SMILES | Hsp70 act | STAT3 act | PolyA inh | PERK inh | HSF1 inh | AHR activator
COc1cccc(NC(=O)CN(C)C(=O)C(CCSC)NC(=O)c2ccco2)c1 (configuration not stated) | nt | nt | nt | nt | nt | 3.5
CC(=O)Nc1cccc(NC(=O)c2oc3ccccc3c2C)c1 | 0.8 | 104.3 | -5.6 | -0.1 | 16.1 | 113.0*
O=[N+]([O-])c1ccc(Oc2cccc3cccnc23)c([N+](=O)[O-])c1 | -0.4 | 102.1 | -5.9 | 0.4 | 10.2 | 53.1*
COC(=O)C(C)Sc1ncnc2c1nnn2-c1ccc(F)cc1 (configuration not stated) | 0.0 | 91.7 | 4.1 | 1.3 | 88.2 | 3.0
COCCn1c(C)cc(C2=NNC(=Nc3ccccc3F)SC2)c1C | -0.4 | 22.5 | -1.2 | 0.1 | -88.7* | -5.6
CCOC(=O)C1=C(c2ccccc2)NC(=O)NC1c1ccsc1 (configuration not stated) | nt | nt | 20.5 | nt | -51.4* | nt
CNC(=S)NNC(=O)c1oc2nc(-c3ccccc3)cc(C)c2c1N | nt | nt | -20.9 | 0.0 | -2.2 | 56.2*
CCc1ccc(NC(=O)CSc2nnc(-c3cnccn3)n2C)cc1 | nt | nt | 0.6 | nt | 1.5 | 11.6
Cc1c(C2(O)CCCCC2)[nH]c2cc(C(F)(F)F)ccc12 | nt | nt | nt | nt | nt | 47.9*
COC(=O)c1ccc(CN2CCN(CC=C(C)C)C(CCO)C2)cc1 (configuration not stated) | -0.2 | 96.9 | -4.7 | -0.7 | 1.7 | 0.2
CCn1c(S(=O)(=O)O)nc2ccccc21 | nt | nt | 19.4 | 2.3 | -69.0* | 4.4
Cc1cc(C(=O)Nc2ccc(F)cc2)c2ccccc2n1 | nt | nt | -3.7 | nt | 2.6 | 56.2*
C=CCn1c(O)c(C2=c3ccccc3=NC2=O)s/c1=N/c1nccs1 | -0.1 | 118.7 | -7.0 | 1.9 | -0.2 | 59.2*
CN(C)c1ccc(/C=N/NC(=O)C2COc3ccccc3O2)o1 (configuration not stated) | -0.2 | 109.9 | 6.9 | 0.4 | -78.0* | 3.1
CC(NC=C1C(=O)OC(C)(C)OC1=O)C(=O)O (configuration not stated) | -0.3 | 99.1 | 16.2 | 3.3* | -0.3 | -1.5
COc1ccc(C(Sc2ccccc2)c2ccccc2)cc1OC (configuration not stated) | nt | nt | -5.8 | nt | 8.0 | 3.5
CCS(=O)(=O)N1Cc2ccccc2CC1C(=O)N(C)CC(=O)Nc1ccc(F)c(F)c1F (configuration not stated) | nt | nt | 11.4 | nt | 1.9 | -0.3
O=C(OCC(=O)c1c[nH]c2ccccc12)c1ccc([N+](=O)[O-])s1 | -0.1 | 135.2* | -105.0 | 0.2 | 15.1 | 15.3
Cc1ccc(OCC(=O)N/N=C/c2ccccc2)c([N+](=O)[O-])c1 | -0.2 | 99.3 | 3.9 | 0.8 | 7.1 | nt
COc1ccc(OC)c(-c2cc(C(=O)Nc3cc(C)on3)no2)c1 | 0.2 | 106.4 | -7.6 | 0.7 | -64.1* | 0.0
O=C1c2ccccc2C(=O)C1Cc1cccc2ccccc12 | 0.0 | 106.9 | -9.6 | -0.5 | 1.8 | 61.1*
COc1cccc(CCNC(=O)CCCC(=O)c2ccccc2)c1 | nt | nt | -13.5 | nt | 0.7 | 0.4
CCNC(=S)NN=C1c2ccccc2-c2ccccc21 | -0.3 | 95.2 | -44.8 | 0.0 | 3.1 | 45.1
CCOC(=O)[C@H]1[C@H]2COc3ccc(Br)cc3[C@H]2N2C(=O)CNC(=O)[C@@]12C | nt | nt | nt | nt | nt | -1.3
Cc1cc(Cn2nnc(-c3ccc(Br)cc3)n2)cc(C)c1O | nt | nt | nt | nt | nt | 0.2
SMILES | Hsp70 act | STAT3 act | PolyA inh | PERK inh | HSF1 inh | AHR activator
CCOc1ccc(S(=O)(=O)N2CC(=O)Nc3ccccc32)cc1 | nt | nt | 1.0 | nt | -10.7 | -0.5
O=S(=O)(Nc1nc2ccccc2nc1Cl)c1cccc(C(F)(F)F)c1 | nt | nt | 3.5 | nt | 7.5 | 6.3
CCOC(=O)C1=NOC2C3CC(C12)C1C(=O)N(CCc2ccc(OC)c(OC)c2)C(=O)C31 (configuration not stated) | nt | nt | -5.4 | 0.5 | -70.8* | 1.0
CCC(CNc1cc(OC)cc2cccnc12)NC1CCCCC1 (configuration not stated) | nt | nt | 0.5 | -0.8 | -75.9* | 48.5*
COc1ccc(OCc2cccc(C(=O)Nn3cc([N+](=O)[O-])cn3)c2)cc1 | -0.3 | 61.0 | -12.2 | 0.6 | -53.6* | -12.1
COc1ccc(CSc2nnnn2-c2ccccc2)cc1 | -0.2 | 106.1 | -1.6 | 0.2 | -0.9 | 2.2
COc1ccc2sc3c(=O)[nH]c4ccccc4c3c2c1 | -0.4 | 123.0 | -46.0 | 1.5 | -7.4 | 24.0
CCCCCCSc1ccc(-c2nc3ccccn3c2NCCCC)cc1 | nt | nt | -16.4 | nt | 8.8 | -1.0
CCS(=O)(=O)N1CCCC(C(=O)NCCc2ccc(OC)c(OC)c2)C1 (configuration not stated) | 0.2 | 104.8 | 5.8 | 0.8 | -4.9 | -1.6
Cc1cccc(OC2CCN(Cc3nc(CC4CC4)no3)CC2)c1 | 0.6 | 102.7 | 18.0 | 3.0* | -5.4 | 1.1
O=C(Cn1c(=O)c2cccn2c2ccccc21)Nc1cc(F)ccc1F | nt | nt | 32.0 | nt | -56.7* | 5.5
Cc1ccc(-c2nc(CSCC(=O)NCC3CCCO3)c(C)o2)cc1 (configuration not stated) | nt | nt | 6.4 | nt | 10.5 | 2.8
COc1ccccc1NC(=O)c1cc(OC)c(OC)cc1[N+](=O)[O-] | -0.2 | 100.7 | 4.4 | 2.4 | 4.5 | 8.4
Cc1c(/C=N/Nc2ccc(C(=O)O)cc2)c2ccccc2n1C | nt | nt | -4.5 | 0.6 | -65.3* | 8.1
COC(=O)C1CCN(C(=O)COC(=O)CSc2ccc(C(N)=O)cc2[N+](=O)[O-])CC1 | nt | nt | -4.7 | nt | -6.9 | -0.9
CCn1c(O)c(/C=C2\C=NN=C2c2ccc(C)cc2)sc1=S | -0.4 | 112.1 | -1.6 | 0.1 | -5.8 | -0.6
O=C(c1ccccc1Oc1ccc(C(F)(F)F)cc1[N+](=O)[O-])N1CCOCC1 | 0.1 | 102.3 | -14.6 | 0.0 | 1.1 | -2.5
COc1cc(/C=C/C(=O)NC(C)C2CC3CCC2C3)cc(OC)c1OC (configuration not stated) | nt | nt | -2.9 | nt | -88.2* | 12.5
CNc1ccccc(-c2ccc3cc4c(cc3n2)OCO4)c1=O | 0.2 | 97.9 | -1.2 | 0.4 | 13.7 | 70.5*
CCN(C[C@H]1N[C@@](Cc2ccccc2)(C(=O)OC)[C@H]2C(=O)N(C)C(=O)[C@@H]12)C(=O)Nc1ccccc1 | nt | nt | nt | nt | nt | 1.3
COc1cc(-c2nc3n(n2)C(c2ccc(F)cc2)C2=C(CCCC2=O)N3)cc(OC)c1OC (configuration not stated) | -0.1 | 96.8 | -5.7 | -0.8 | 1.8 | 82.4*
O=C(O)c1ccc(-c2ccc(-c3ccccc3)cc2)s1 | nt | nt | -16.0 | nt | -50.7* | -6.6
NC(=O)Cn1cc(C(=O)COc2ccccc2)c2ccccc21 | -0.1 | 101.2 | -8.4 | 1.5 | -4.3 | 74.6*
COc1cc(CNn2c(C)n[nH]c2=S)cc(Cl)c1OCc1ccccc1 | -0.4 | 99.0 | 0.8 | -0.9 | 1.4 | -1.1
C/C(=N\Nc1nc2ccccc2[nH]1)c1ccc(C)o1 | 0.3 | 131.0 | 19.3 | -0.3 | 15.1 | 76.5*
c1ccc(-c2csc(Nc3ccc4c(c3)OCCO4)n2)cc1 | -0.1 | 95.0 | -0.7 | 0.2 | -2.9 | 60.9*
Cc1ccc(C2=Nc3ccccc3N=C(C(Cl)Cl)C2)cc1 | -0.3 | 83.8 | -15.9 | -0.1 | 47.0 | 22.4
Cc1ccc(C(c2sc3ncnn3c2O)N2CC(C)CC(C)C2)cc1 (configuration not stated) | -0.1 | 96.7 | 0.9 | 0.8 | -58.2* | 0.6
